From PMC10088587 (Archives of Microbiology, 2023)
In brackets after ≈: the same amount, converted by molar mass. Counter-ions that a name gives are not always drawn.

What was measured:
Cytotoxicity assay = type: cell-based; settings: dog, MDCK cells
How it was run: (§1)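 MDCK cells seeded at 3×10^4/well in 10% FBS and grown 24 h at 37 °C to semi-confluency. Exposed 48 h to twofold dilutions of test compound (2.5 to 0.001 mg/ml), 4 wells per dilution. MTT for 2–3 h at 37 °C in the dark, formazan dissolved in DMSO, OD read at 540 nm, viability taken as % of untreated control. CC50 read from dose-response curves.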

[1] = system: influenza A/PR/8/34 (H1N1) virus; type: cell-based
MDCK cells [2] = experiment: Cytotoxicity assay; type: cell-based; settings: 48 h, MTT; for NCTC (EC50): NCTC was selected as EC50 (HA test)
How it was run: as §1

[3] = system: H1N1-induced apoptosis in MDCK cells; type: cell-based
[4] = Critical micelle concentration; type: physicochemical
MDCK cells [5] = type: cell-based
[6] = biological target: virus surface HA glycoprotein (Influenza A virus, UniProt P03452); experiment: Hemagglutination inhibition assay; type: biochemical; settings: twofold dilutions from CC50, 4 HA unit of virus, 1% cRBC
virus surface HA glycoprotein, sequence (P03452 18-342 limits assumed): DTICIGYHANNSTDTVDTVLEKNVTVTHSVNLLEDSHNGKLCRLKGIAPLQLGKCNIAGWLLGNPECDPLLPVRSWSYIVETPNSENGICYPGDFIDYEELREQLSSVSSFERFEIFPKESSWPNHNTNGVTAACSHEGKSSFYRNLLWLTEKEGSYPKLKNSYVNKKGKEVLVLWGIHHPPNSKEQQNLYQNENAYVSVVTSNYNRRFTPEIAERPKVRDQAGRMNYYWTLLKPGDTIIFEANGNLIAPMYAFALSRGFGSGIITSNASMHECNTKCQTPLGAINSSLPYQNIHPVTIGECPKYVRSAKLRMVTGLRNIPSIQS
virus surface HA glycoprotein, sequence (P03452 344-565 limits assumed): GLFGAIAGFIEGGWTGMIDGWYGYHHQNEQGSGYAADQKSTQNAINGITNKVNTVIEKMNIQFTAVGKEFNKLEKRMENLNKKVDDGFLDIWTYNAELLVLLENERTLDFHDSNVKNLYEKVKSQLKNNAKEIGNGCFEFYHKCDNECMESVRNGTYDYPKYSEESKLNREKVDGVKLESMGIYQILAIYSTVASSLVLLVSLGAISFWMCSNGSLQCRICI

| Compound | Log HA decrement (mean ± SD), Co-pen [1] | CC50 (MDCK cells [2]) | NCTC (EC50) (MDCK cells [2]) | Apoptosis evaluation (%), Q4 healthy cells [3] | CMC (critical micelle concentration) [4] | other results |
| --- | --- | --- | --- | --- | --- | --- |
| NC12CC3CC(CC(C3)C1)C2 [Ama, amantadine hydrochloride, reference compound] | 7 logs |  |  |  |  | CC50 at 48 h (Cytotoxicity assay): 197 ± 1.5 µg/mL; EC50 at 48 h (Cytotoxicity assay): 98.5 µg/mL |
| CCCCCCCCCCCCCCCC[N+](C)(C)Cc1ccc(C[N+](C)(C)CCCCCCCCCCCCCCCC)cc1.[Br-].[Br-] [GSH, 1,4-phenylene-bis(methylene)bis (N,N-dimethyl-N-hexadecylammonium bromide)] |  | 522.2 ± 0.0 µg/mL | 36.7 ± 28.6 µg/mL | 68.05% | 0.48 |  |
| CCCCCCCCCCCCCCCC[N+](C)(C)CCCCCCCCCC[N+](C)(C)CCCCCCCCCCCCCCCC.[Br-].[Br-] [GSF, Decamethylene-1,10-bis(N,N-dimethyl-N-hexadecylammonium bromide)] |  | 8.8 ± 0.0 µg/mL | 1.7 ± 0.5 µg/mL | 70.50% | 0.032 | Apoptosis evaluation (%), Q4 healthy cells (MDCK cells [5]): 82.950 ± 8.132% |
| CCCCCCCCCCCC[N+](C)(C)CCCNCCC[N+](C)(C)CCCCCCCCCCCC.[Br-].[Br-] [GSB, 4-aza-1,7-heptane-bis(N,N-dimethyl-N-dodecylammonium bromide)] |  | 1.9 ± 0.1 µg/mL | 0.7 ± 0.3 µg/mL |  | 1.047 | Apoptosis evaluation (%), Q2 late apoptosis [3]: 49.50% |
| CCCCCCCCCCCC[N+](C)(C)CCCCCCCCCC[N+](C)(C)CCCCCCCCCCCC.[Br-].[Br-] [GSC, Decamethylene-1,10-bis(N,N-dimethyl-N-dodecylammonium bromide)] | 6.5 logs | 4.0 ± 0.0 µg/mL | 1.2 ± 0.6 µg/mL | 37.50% | 0.63 | Log HA decrement (mean ± SD), Pre-pen [1]: 4.5 logs; Apoptosis evaluation (%), Q4 healthy cells (MDCK cells [5]): 37.500 ± 9.900% |
| CCCCCCCCCCCCCCCC[N+](C)(C)CCCCCC[N+](C)(C)CCCCCCCCCCCCCCCC.[Br-].[Br-] [GSA, Hexamethylene-1,6-bis(N,N-dimethyl-N-hexadecylammonium bromide)] | 6.5 logs | 7.7 ± 0.0 µg/mL | 2.6 ± 1.7 µg/mL | 54.85% | 0.034 |  |
| CCCCCCCCCCCC[N+](C)(C)CCOCC[N+](C)(C)CCCCCCCCCCCC.[Br-].[Br-] [GSD, 3-oxa-1,5-pentane-bis(N,N-dimethyl-N-dodecylammonium bromide)] |  | 4.9 ± 0.1 µg/mL | 1.7 ± 0.6 µg/mL |  | 1.047 | Apoptosis evaluation (%), Q2 late apoptosis [3]: 46.70%; Log HA decrement (mean ± SD), Post-pen [1]: 5.5 logs |
| CCCCCCCCCCCCCCCC[N+](C)(C)CCCCCCCCCCCC[N+](C)(C)CCCCCCCCCCCCCCCC.[Br-].[Br-] [GSG, Dodecamethylene-1,12-bis(N,N-dimethyl-N-hexadecylammonium bromide)] |  | 11.9 ± 0.0 µg/mL | 1.7 ± 1.3 µg/mL | 70.10% | 0.022 |  |
| CCCCCCCCCCCCCCCCCC[N+](C)(C)CCCCCCCCCCCC[N+](C)(C)CCCCCCCCCCCCCCCCCC.[Br-].[Br-] [GSJ, Dodecamethylene-1, 12-bis (N, N-dimethyl-N-octadecylammonium bromide)] |  | 48.6 ± 0.0 µg/mL | 0.6 ± 0.2 µg/mL | 68.75% | 0.0331 |  |
| CCCCCCCCCCCCCCCCCC[N+](C)(C)CCCCCCCCCC[N+](C)(C)CCCCCCCCCCCCCCCCCC.[Br-].[Br-] [GSI, Decamethylene-1,10-bis(N,N-dimethyl-N-octadecylammonium bromide)] |  | 16.4 ± 0.0 µg/mL | 2.6 ± 1.5 µg/mL | 77.90% | 0.0213 | Apoptosis evaluation (%), Q4 healthy cells (MDCK cells [5]): 84.850 ± 1.202% |
| CCC(CC)O[C@@H]1C=C(C(=O)O)C[C@H](N)[C@H]1NC(C)=O [Ose, oseltamivir carboxylate, reference compound] | 8 logs | 788.5 ± 6.0 µg/mL (≈ 2770 µM) | 394.2 ± 0.0 µg/mL |  |  | Dilution to give HI + [6]: 1st; Log HA decrement (mean ± SD), Post-pen [1]: 8 logs; Log HA decrement (mean ± SD), Pre-pen [1]: 8 logs |
| CCCCCCCCCCCCCCCCCC[N+](C)(C)Cc1ccc(C[N+](C)(C)CCCCCCCCCCCCCCCCCC)cc1.[Br-].[Br-] [GSK, 1,4-phenylene-bis(methylene) bis (N,N-dimethyl-N-octadecylammonium bromide)] |  | 1229.2 ± 0.0 µg/mL | 307.3 ± 0.0 µg/mL |  | 0.29 |  |
| CCCCCCCCCCCC[N+](C)(C)CCCCCC[N+](C)(C)CCCCCCCCCCCC.[Br-].[Br-] [GSE, Hexamethylene-1,6-bis (N,N-dimethyl-N-dodecylammonium bromide)] |  | 3.4 ± 0.0 µg/mL | 0.9 ± 0.5 µg/mL |  | 0.98 | Apoptosis evaluation (%), Q3 early apoptosis [3]: 54.10% |
